In ChEMBL document CHEMBL1125676, “Synthesis and structure-activity studies of alkyl-substituted gamma-butyrolactones and gamma-thiobutyrolactones: ligands for the picrotoxin receptor” (J Med Chem, 1991):

Legend:
Mus musculus [1] = organism: Mus musculus; experiment: Convulsant potency was determined by measuring the ability to produce seizures in mice; assay type: functional
In short: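 Compound given ip in 30% polyethylene glycol (0.01 mL/g body weight). Mice observed for 30 min for seizure activity. Value is the CD50 for clonic convulsions, from log probit analysis; 95% fiducial limits given.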

[2] = Neurotoxic effects by rotarod test in mice.; assay type: ADME, organism-based; settings: mouse, in vivo
In short: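 Rotorod test in mice after ip dosing in 30% polyethylene glycol (0.01 mL/g). TD50 from log probit analysis of dose–response data.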

Mus musculus [3] = organism: Mus musculus; experiment: Anticonvulsant activity in mice by inhibition of pentylenetetrazole induced seizures.; assay type: functional
Mus musculus [4] = organism: Mus musculus; experiment: Anticonvulsant activity in mice by maximal electroshock test.; assay type: functional
In short: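 Maximal electroshock applied through corneal electrodes after 0.9% NaCl drops on the eyes. Compound given ip in 30% polyethylene glycol (0.01 mL/g). Protection defined as no tonic hind-limb extension past 90°. ED50 from log probit analysis of dose–response data.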

[5] = biological target: GABA-A receptor; anion channel; experiment: Binding affinity to picrotoxin site of Gamma-aminobutyric acid receptor using [35S]TBPS as radioligand; assay type: protein-complex assay, Rattus norvegicus
In short: (§1)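 Rat cerebral cortex membranes (female Sprague–Dawley) washed and held in 50 mM Tris-citrate pH 7.5. [35S]TBPS at 2 nM final, in NaBr. Incubated in triplicate for 90 min at 25 °C, then filtered and scintillation counted. Nonspecific binding with 10 μM TBPS or 100 μM picrotoxinin. IC50 by log probit from ≥5 concentrations; mean ± SEM of three experiments.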

[6] = biological target: GABA-A receptor; anion channel; experiment: Binding affinity to picrotoxin site of the Gamma-aminobutyric acid receptor was measured using [35S]TBPS as radioligand; assay type: protein-complex assay; in short: as §1
Mus musculus [7] = experiment: Concentration of brain at 5 min was determined after the compound was administered intraperitoneally at a dose 259 mg/kg in mice; assay type: functional; settings: route intraperitoneal
In short: (§2)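 Female CF-1 mice dosed ip and decapitated at the set time, n = 3. Cerebral cortex frozen and homogenized at 4 °C in chloroform:methanol 2:1 with an internal standard. Lower phase analysed by capillary GC-FID with splitless injection. Concentration taken from the ratio to the internal standard, corrected for detector response and wet weight. Mean ± SEM.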

Mus musculus [8] = experiment: Concentration of brain at 20 min was determined after the compound was administered intraperitoneally at a dose 259 mg/kg in mice; assay type: functional; settings: route intraperitoneal; in short: as §2
Mus musculus [9] = experiment: Concentration of brain at 10 min was determined after the compound was administered intraperitoneally at a dose 259 mg/kg in mice; assay type: functional; settings: route intraperitoneal; in short: as §2
Mus musculus [10] = experiment: Concentration of brain at 30 min was determined after the compound was administered intraperitoneally at a dose 259 mg/kg in mice; assay type: functional; settings: route intraperitoneal; in short: as §2
Mus musculus [11] = experiment: Concentration of brain at 40 min was determined after the compound was administered intraperitoneally at a dose 259 mg/kg in mice; assay type: functional; settings: route intraperitoneal

## CCC1(C)CSC(=O)C1 (stereo not given)
Mus musculus [1]
  CD50: 3.5 mg/kg

## CCC1CCOC1=O (stereo not given)
[2]
  TD50: > 500 mg/kg
Mus musculus [3]
  ED50: > 500 mg/kg
Mus musculus [4]
  ED50: > 500 mg/kg
[5]
  IC50: 8500 µM

## CCC1(C)CCSC1=O (stereo not given)
[6]
  IC50: 330 µM

## CCC1(CC)CCOC1=O
[2]
  TD50: 416 mg/kg
Mus musculus [3]
  ED50: 191 mg/kg
Mus musculus [4]
  ED50: 463 mg/kg
[5]
  IC50: 750 µM

## CC(C)C1(C)CCOC1=O (stereo not given)
[2]
  TD50: 278 mg/kg
Mus musculus [3]
  ED50: 198 mg/kg
Mus musculus [4]
  ED50: > 500 mg/kg
[6]
  IC50: 850 µM

## CC1(C)CCSC1=O
[2]
  TD50: 220 mg/kg
Mus musculus [3]
  ED50: 208 mg/kg
Mus musculus [4]
  ED50: 369 mg/kg
[6]
  IC50: 920 µM

## CC1CCSC1=O (stereo not given)
Mus musculus [3]
  ED50: 91 mg/kg
Mus musculus [4]
  ED50: 91 mg/kg
[6]
  IC50: 4400 µM

## CC(C)C1(C(C)C)CCSC1=O
[2]
  TD50: > 500 mg/kg
Mus musculus [3]
  ED50: > 500 mg/kg
Mus musculus [4]
  ED50: > 500 mg/kg
[6]
  IC50: 74 µM

## CC1(C)CCOC1=O
[2]
  TD50: > 500 mg/kg
Mus musculus [3]
  ED50: > 500 mg/kg
Mus musculus [4]
  ED50: > 500 mg/kg
[5]
  IC50: 9200 µM

## CC1CCOC1=O (stereo not given)
[2]
  TD50: > 500 mg/kg
Mus musculus [3]
  ED50: > 500 mg/kg
Mus musculus [4]
  ED50: > 500 mg/kg
[6]
  IC50: > 10000 µM

## CC(C)C1CCSC1=O (stereo not given)
[2]
  TD50: > 500 mg/kg
Mus musculus [3]
  ED50: 145 mg/kg
Mus musculus [4]
  ED50: > 500 mg/kg
[5]
  IC50: 260 µM

## CC(C)C1(C)CCSC1=O (stereo not given)
[2]
  TD50: > 500 mg/kg
Mus musculus [3]
  ED50: 154 mg/kg
Mus musculus [4]
  ED50: > 500 mg/kg
[6]
  IC50: 140 µM

## CCC1(C)CC(=O)OC1(C)C (stereo not given)
Mus musculus [1]
  CD50: 8.2 mg/kg
[5]
  IC50: 22000 µM

## CCC1CCSC1=O (stereo not given)
[2]
  TD50: > 500 mg/kg
Mus musculus [3]
  ED50: 414 mg/kg
Mus musculus [4]
  ED50: 232 mg/kg
[6]
  IC50: 1500 µM

## CC(C)C1(C(C)C)CCOC1=O
Mus musculus [3]
  ED50: 137 mg/kg
[6]
  IC50: 220 µM

## CC(C)C1CCOC1=O (stereo not given)
[2]
  TD50: > 400 mg/kg
Mus musculus [3]
  ED50: 150 mg/kg
Mus musculus [4]
  ED50: > 400 mg/kg
[6]
  IC50: 2000 µM

## CC(C)C1COC(=O)C1 (stereo not given)
Mus musculus [1]
  CD50: 15 mg/kg
[6]
  IC50: 42000 µM

## CC(C)(C)C1COC(=O)C1 (stereo not given)
Mus musculus [1]
  CD50: 5.5 mg/kg
[5]
  IC50: 13000 µM

## CCC1(C)COC(=O)C1 (stereo not given)
Mus musculus [1]
  CD50: 20 mg/kg
[6]
  IC50: 55000 µM

## CC(C)(C)C1CCOC1=O (stereo not given)
[2]
  TD50: > 500 mg/kg
Mus musculus [3]
  ED50: 145 mg/kg
Mus musculus [4]
  ED50: 375 mg/kg
[5]
  IC50: 990 µM

## CCC1(CC)CCSC1=O
[2]
  TD50: 285 mg/kg
Mus musculus [3]
  ED50: 104 mg/kg
Mus musculus [4]
  ED50: 374 mg/kg
[6]
  IC50: 260 µM

## CCC1(C)CCOC1=O (stereo not given)
[2]
  TD50: 621 mg/kg
Mus musculus [7]
  Brain concentration: 2.97 mM
Mus musculus [3]
  ED50: 259 mg/kg
Mus musculus [8]
  Brain concentration: 1.35 mM
Mus musculus [4]
  ED50: > 500 mg/kg
Mus musculus [9]
  Brain concentration: 1.83 mM
Mus musculus [10]
  Brain concentration: 1.21 mM
Mus musculus [11]
  Brain concentration: 0.88 mM
[5]
  IC50: 2300 µM

## CC(C)(C)C1CCSC1=O (stereo not given)
[2]
  TD50: > 500 mg/kg
Mus musculus [3]
  ED50: 244 mg/kg
Mus musculus [4]
  ED50: > 500 mg/kg
[6]
  IC50: 190 µM
